According to ChEMBL document CHEMBL1127013, “Glycosylated derivatives of benzophenone, benzhydrol, and benzhydril as potential venous antithrombotic agents” (1993):

Key:
Assay type in all cases: functional
Rattus norvegicus [1] = assay: Effective dose administered by intravenous route before injection of thrombogenic agent in rat model
Procedure, shortened: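 Intravenous dosing in rats at various times before the factor Xa thrombogenic challenge. Thrombus was isolated from the vein segment, dried 24 h at 55 °C and weighed. ED50 was calculated by linear regression with 95% confidence limits.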

Rattus norvegicus [2] = assay: Antithrombotic activity was determined at 100 mg/kg for nonlethal dose in rat
Procedure, shortened: (§1)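 Rats received 100 mg/kg intraperitoneally in (carboxymethyl)cellulose (5 mL/kg), for substances with a mouse lethal dose above 800 mg/kg. Factor Xa was injected 4 h later to induce venous thrombosis, with body temperature near 37 °C. Clamps were placed 15 min after partial flow was restored. The thrombus was excised, dried 24 h at 55 °C and weighed. The result is % reduction of thrombus weight, with 5–10 rats per lot.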

Rattus norvegicus [3] = assay: Percentage reduction of thrombus formation by weight in rat (intraperitoneal administration); parameters: concentration or dose not given beside the values
Procedure, shortened: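 Rat venous stasis thrombosis model using a factor Xa thrombogenic challenge 4 h after intraperitoneal dosing in carboxymethylcellulose at 5 mL/kg. Dose was 100 mg/kg when the mouse lethal dose exceeded 800 mg/kg, otherwise 1/10 of LD50. Body temperature was kept near 37 °C. Thrombus was excised from the split vein, dried 24 h at 55 °C and weighed. Read-out is % reduction in thrombus weight, with 5–10 rats per lot.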

Rattus norvegicus [4] = assay: Antithrombotic activity at 100 mg/kg for nonlethal dose in rat; procedure, shortened: as §1
Rattus norvegicus [5] = assay: Antithrombotic activity at 100 mg/kg in rat; procedure, shortened: as §1
Rattus norvegicus [6] = assay: Effective dose administered orally (4h before injection of the thrombotic stimulus) with reduced thrombus weight in dose-related manner; details: po
Rattus norvegicus [7] = assay: Antithrombotic activity at 1/10 mg/kg in rat
Procedure, shortened: (§2)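 Rat venous thrombosis model with factor Xa as the thrombogenic stimulus, injected 4 h after intraperitoneal dosing in (carboxymethyl)cellulose vehicle (5 mL/kg). Dose was 1/10 of the mouse LD50. Body temperature was kept near 37 °C. The vein was clamped 15 min after partial flow was restored. The thrombus was dried 24 h at 55 °C and weighed. The result is % reduction of thrombus weight, with 5–10 rats per lot.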

Rattus norvegicus [8] = assay: Antithrombotic activity at 1/10 mg/kg for lethal dose in rat; procedure, shortened: as §2

O=C(O)C1OC(OC2C(COS(=O)(=O)O)OC(CO)C(NS(=O)(=O)O)C2O)C(OS(=O)(=O)O)C(O)C1CO (centres undefined)
ED50 (Rattus norvegicus [1]): 0.15 mg/kg

COc1ccc(C(=O)c2ccc(O[C@@H]3OC[C@@H](O)[C@H](O)[C@H]3O)cc2)cc1
LD0 (Rattus norvegicus [2]): >800 mg
Activity (Rattus norvegicus [3]): 44%

O[C@@H]1[C@@H](O)[C@H](Oc2ccc(Cc3ccccc3Cl)cc2)OC[C@H]1O
LD0 (Rattus norvegicus [2]): >800 mg
Activity (Rattus norvegicus [3]): 0%

Cc1cc(C(=O)c2ccccc2C)ccc1O[C@@H]1OC[C@@H](O)[C@H](O)[C@H]1O
Activity (Rattus norvegicus [3]): 62%

Cc1ccc(O[C@@H]2OC[C@@H](O)[C@H](O)[C@H]2O)c(C(=O)c2ccccc2C)c1
LD0 (Rattus norvegicus [2]): >800 mg
Activity (Rattus norvegicus [3]): 0%

O=[N+]([O-])c1cccc(Cc2ccc(O[C@@H]3OC[C@@H](O)[C@H](O)[C@H]3O)cc2)c1
LD0 (Rattus norvegicus [2]): >800 mg
Activity (Rattus norvegicus [3]): 32%

O=C(c1ccc(Cl)cc1)c1cccc(O[C@@H]2OC[C@@H](O)[C@H](O)[C@H]2O)c1
LD50 (Rattus norvegicus [4]): 220 mg
Activity (Rattus norvegicus [3]): 0%

O=C(c1ccc(O[C@@H]2OC[C@@H](O)[C@H](O)[C@H]2O)cc1)c1cccc([N+](=O)[O-])c1
LD0 (Rattus norvegicus [2]): >800 mg
Activity (Rattus norvegicus [3]): 39%

O=C(c1ccccc1)c1ccc(O[C@@H]2O[C@H](CO)[C@@H](O)[C@H](O)[C@H]2O)cc1
LD0 (Rattus norvegicus [2]): >800 mg
Activity (Rattus norvegicus [3]): 25%

O=[N+]([O-])c1cccc(C(O)c2ccc(O[C@@H]3OC[C@@H](O)[C@H](O)[C@H]3O)cc2)c1 (some centres undefined)
LD50 (Rattus norvegicus [5]): 600 mg
Activity (Rattus norvegicus [3]): 63%

O[C@@H]1[C@@H](O)[C@H](Oc2ccc(Cc3ccccc3)cc2)OC[C@H]1O
LD0 (Rattus norvegicus [2]): >800 mg
Activity (Rattus norvegicus [3]): 12%

O=[N+]([O-])c1ccc(Cc2ccc(O[C@@H]3OC[C@@H](O)[C@H](O)[C@H]3O)cc2)cc1
LD50 (Rattus norvegicus [5]): 650 mg
ED50 (Rattus norvegicus [6]): 24 mg/kg
Activity (Rattus norvegicus [3]): 80%

O=C(c1ccc([N+](=O)[O-])cc1)c1cccc(O[C@@H]2OC[C@@H](O)[C@H](O)[C@H]2O)c1
LD0 (Rattus norvegicus [2]): >800 mg
Activity (Rattus norvegicus [3]): 61%

O=C(c1ccc(O[C@@H]2OC[C@@H](O)[C@H](O)[C@H]2O)cc1)c1ccc([N+](=O)[O-])cc1
LD0 (Rattus norvegicus [2]): >800 mg
Activity (Rattus norvegicus [3]): 0%

OC(c1ccc(Cl)cc1)c1ccc(O[C@@H]2OC[C@@H](O)[C@H](O)[C@H]2O)cc1 (some centres undefined)
LD0 (Rattus norvegicus [2]): >800 mg
Activity (Rattus norvegicus [3]): 39%

O=C(c1ccc(O[C@@H]2OC[C@@H](O)[C@H](O)[C@H]2O)cc1)c1ccccc1Cl
LD0 (Rattus norvegicus [2]): >800 mg
Activity (Rattus norvegicus [3]): 76%

COc1ccc(Cc2ccc(O[C@@H]3OC[C@@H](O)[C@H](O)[C@H]3O)cc2)cc1
LD0 (Rattus norvegicus [2]): >800 mg
Activity (Rattus norvegicus [3]): 43%

Cc1cc(C(O)c2ccccc2C)ccc1O[C@@H]1OC[C@@H](O)[C@H](O)[C@H]1O (some centres undefined)
LD50 (Rattus norvegicus [5]): 450 mg
Activity (Rattus norvegicus [3]): 14%

Cc1ccccc1C(=O)c1cccc(O[C@@H]2OC[C@@H](O)[C@H](O)[C@H]2O)c1
LD0 (Rattus norvegicus [2]): >800 mg
Activity (Rattus norvegicus [3]): 0%

O=C(c1ccc(Cl)cc1)c1ccc(O[C@@H]2O[C@H](CO)[C@H](O)[C@H](O)[C@H]2O)cc1
LD0 (Rattus norvegicus [2]): >800 mg
Activity (Rattus norvegicus [3]): 0%

O=[N+]([O-])c1ccc(C(O)c2ccc(O[C@@H]3OC[C@@H](O)[C@H](O)[C@H]3O)cc2)cc1 (some centres undefined)
ED50 (Rattus norvegicus [6]): 48 mg/kg
ED50 (Rattus norvegicus [1]): 17.8 mg/kg
LD0 (Rattus norvegicus [2]): >800 mg
Activity (Rattus norvegicus [3]): 80%

O[C@@H]1[C@@H](O)[C@H](Oc2ccc(Cc3ccc(Cl)cc3)cc2)OC[C@H]1O
LD0 (Rattus norvegicus [2]): >800 mg
Activity (Rattus norvegicus [3]): 22%

O=C(c1ccc(O[C@@H]2O[C@H](CO)[C@H](O)[C@H](O)[C@H]2O)cc1)c1ccc([N+](=O)[O-])cc1
LD0 (Rattus norvegicus [2]): >800 mg
Activity (Rattus norvegicus [3]): 0%

O=C(c1ccc(O[C@@H]2OC[C@@H](O)[C@H](O)[C@H]2O)cc1)c1ccc(C(F)(F)F)cc1
LD0 (Rattus norvegicus [2]): >800 mg
Activity (Rattus norvegicus [3]): 0%

O[C@@H]1[C@@H](O)[C@H](Oc2cccc(Cc3ccc(Cl)cc3)c2)OC[C@H]1O
LD50 (Rattus norvegicus [5]): 500 mg
Activity (Rattus norvegicus [3]): 46%

O[C@@H]1[C@@H](O)[C@H](Oc2ccc(Cc3ccc(Cl)cc3Cl)cc2)OC[C@H]1O
LD50 (Rattus norvegicus [5]): 640 mg
Activity (Rattus norvegicus [3]): 25%

O[C@@H]1[C@@H](O)[C@H](Oc2cccc(Cc3ccccc3)c2)OC[C@H]1O
LD50 (Rattus norvegicus [5]): 200 mg
Activity (Rattus norvegicus [3]): 39%

O=C(c1ccc(Cl)cc1)c1ccc(O[C@@H]2OC[C@@H](O)[C@H](O)[C@H]2O)cc1
LD0 (Rattus norvegicus [2]): >800 mg
Activity (Rattus norvegicus [3]): 37%

O=C(c1ccc(O[C@@H]2O[C@H](CO)[C@@H](O)[C@H](O)[C@@H]2O)cc1)c1ccc([N+](=O)[O-])cc1
LD0 (Rattus norvegicus [2]): >800 mg
Activity (Rattus norvegicus [3]): 0%

OC(c1ccc(O[C@@H]2OC[C@@H](O)[C@H](O)[C@H]2O)cc1)c1ccc(Cl)cc1Cl (some centres undefined)
LD50 (Rattus norvegicus [5]): 350 mg
Activity (Rattus norvegicus [3]): 37%

O=C(c1ccccc1)c1cccc(O[C@@H]2OC[C@@H](O)[C@H](O)[C@H]2O)c1
LD0 (Rattus norvegicus [2]): >800 mg
Activity (Rattus norvegicus [3]): 60%

O=C(c1ccc(OC2O[C@H](CO)[C@@H](O[C@@H]3O[C@H](CO)[C@H](O)[C@H](O)[C@H]3O)[C@H](O)[C@H]2O)cc1)c1ccc([N+](=O)[O-])cc1 (some centres undefined)
LD0 (Rattus norvegicus [2]): >800 mg
Activity (Rattus norvegicus [3]): 0%

OC(c1ccccc1)c1ccc(O[C@@H]2OC[C@@H](O)[C@H](O)[C@H]2O)cc1 (some centres undefined)
LD0 (Rattus norvegicus [2]): >800 mg
Activity (Rattus norvegicus [3]): 37%

O=C(c1ccc(O[C@H]2O[C@H](CO)[C@@H](O)[C@H](O)[C@@H]2O)cc1)c1ccc([N+](=O)[O-])cc1
LD0 (Rattus norvegicus [2]): >800 mg
Activity (Rattus norvegicus [3]): 0%

O=C(c1ccccc1)c1ccc(O[C@@H]2OC[C@@H](O)[C@H](O)[C@H]2O)cc1
LD50 (Rattus norvegicus [7]): 750 mg
Activity (Rattus norvegicus [3]): 77%

O=C(c1ccc(O[C@@H]2O[C@H](CO)[C@@H](O)[C@H](O)[C@H]2O)cc1)c1ccc([N+](=O)[O-])cc1
LD0 (Rattus norvegicus [2]): >800 mg
Activity (Rattus norvegicus [3]): 0%

OC(c1ccc(O[C@@H]2OC[C@@H](O)[C@H](O)[C@H]2O)cc1)c1ccccc1Cl (some centres undefined)
LD0 (Rattus norvegicus [2]): >800 mg
Activity (Rattus norvegicus [3]): 51%

C[C@@H]1O[C@H](Oc2ccc(C(=O)c3ccc([N+](=O)[O-])cc3)cc2)[C@H](O)[C@H](O)[C@H]1O
LD0 (Rattus norvegicus [2]): >800 mg
Activity (Rattus norvegicus [3]): 0%

Cc1ccc(C(=O)c2cccc(O[C@@H]3OC[C@@H](O)[C@H](O)[C@H]3O)c2)cc1
LD0 (Rattus norvegicus [2]): >800 mg
Activity (Rattus norvegicus [3]): 0%

N#Cc1ccc(C(=O)c2ccc(O[C@@H]3OC[C@@H](O)[C@H](O)[C@H]3O)cc2)cc1
Activity (Rattus norvegicus [3]): 0%

O=C(c1ccc(O[C@H]2OC[C@@H](O)[C@H](O)[C@H]2O)cc1)c1ccc([N+](=O)[O-])cc1
LD50 (Rattus norvegicus [8]): 600 mg
Activity (Rattus norvegicus [3]): 38%

OC(c1ccccc1)c1cccc(O[C@@H]2OC[C@@H](O)[C@H](O)[C@H]2O)c1 (some centres undefined)
LD0 (Rattus norvegicus [2]): >800
Activity (Rattus norvegicus [3]): 19%

OC(c1ccc(Cl)cc1)c1cccc(O[C@@H]2OC[C@@H](O)[C@H](O)[C@H]2O)c1 (some centres undefined)
LD0 (Rattus norvegicus [2]): >800 mg
Activity (Rattus norvegicus [3]): 0%

O=C(c1ccc(O[C@@H]2O[C@H](CO)[C@H](O[C@@H]3O[C@H](CO)[C@@H](O)[C@H](O)[C@H]3O)[C@H](O)[C@H]2O)cc1)c1ccc([N+](=O)[O-])cc1
LD0 (Rattus norvegicus [2]): >800 mg
Activity (Rattus norvegicus [3]): 17%

O=C(c1ccc(Cl)cc1)c1ccc(O[C@@H]2O[C@H](CO)[C@@H](O)[C@H](O)[C@H]2O)cc1
LD0 (Rattus norvegicus [2]): >800 mg
Activity (Rattus norvegicus [3]): 0%

Cc1ccc(C(=O)c2ccc(O[C@@H]3OC[C@@H](O)[C@H](O)[C@H]3O)cc2)cc1
LD0 (Rattus norvegicus [2]): >800 mg
Activity (Rattus norvegicus [3]): 0%

O=C(c1ccc(O[C@@H]2OC[C@@H](O)[C@H](O)[C@H]2O)cc1)c1ccc(Cl)cc1Cl
LD0 (Rattus norvegicus [2]): >800 mg
Activity (Rattus norvegicus [3]): 18%
